TRPC6 activator: activators of mouse TRPC6 channel | Q61143 | HEK293-TRPC6 membrane potential dye fluorescence; hits give high values | B-score at 10 µM | 310,000 tested, 0.13% active;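 active = B-score of the integrated fluorescence ratio above library mean plus 3 SD, and starting fluorescence ratio within library mean plus 5 SD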;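 also: higher score means more depolarization so channel activation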
TRPC6 inhibitor: inhibitors of mouse TRPC6 channel; AID 2553; 310,000 tested, 1.1% active; Q61143; B-score at 10 µM; HEK293-TRPC6, membrane potential dye, ACh-evoked depolarization; hits give low values;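 active = B-score under library mean minus 3 SD, initial fluorescence not abnormally high, positive integrated signal ratio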;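 also: B-score derived from integrated fluorescence ratio over the kinetic read; more negative B-score means stronger inhibition of depolarization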
Kir21 inh: blocks the mouse Kir2.1 inward-rectifier potassium channel; AID 1672; 310,000 tested, 0.85% active; HEK293-Kir2.1, FluxOR thallium flux fluorescence; hits give low values; P35561; B-score at 10 µM;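 active = fluorescence ratio B-score at or below minus 3 SD of library scores, with starting-brightness B-score within 2 SD, cut at about -4.2 in these data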;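 also: channel flux triggered by added potassium and thallium sulfate stimulus; B-score of peak minus minimum fluorescence over baseline after thallium stimulus; more negative B-score means stronger Kir2.1 block with less thallium influx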
Target sequence (P35561 whole entry, looked up): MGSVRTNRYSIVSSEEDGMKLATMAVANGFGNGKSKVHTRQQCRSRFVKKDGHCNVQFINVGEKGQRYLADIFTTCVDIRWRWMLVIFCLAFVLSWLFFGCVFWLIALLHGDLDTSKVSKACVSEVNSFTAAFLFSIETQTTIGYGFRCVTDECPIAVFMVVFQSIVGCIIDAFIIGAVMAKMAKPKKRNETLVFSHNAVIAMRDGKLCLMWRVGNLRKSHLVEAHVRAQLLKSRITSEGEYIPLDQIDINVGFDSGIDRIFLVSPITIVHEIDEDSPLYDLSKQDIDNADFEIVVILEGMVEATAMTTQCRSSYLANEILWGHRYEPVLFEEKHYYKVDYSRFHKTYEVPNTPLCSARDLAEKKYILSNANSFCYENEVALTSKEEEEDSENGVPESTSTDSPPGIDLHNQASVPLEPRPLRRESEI
TRPC4 act: opens the mouse TRPC4 cation channel; B-score at 10 µM; Q9QUQ5; HEK293 TRPC4beta/mu-opioid, Fluo4 calcium fluorescence; hits give high values; AID 2237; 310,000 tested, 0.49% active;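 active = B-score above 5 SD of library B-scores, and initial fluorescence ratio not above library mean plus 5 SD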;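 also: positive B-score marks a calcium rise read as TRPC4 activation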
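System: HEK293 cells stably co-expressing mouse TRPC4beta and mu-opioid receptor; Schedule: Fluo4 dye loading 45 min at room temperature, 110 s recording; Detection: Fluo4 fluorescence, kinetic; Evaluation: B-scored integrated calcium fluorescence ratio; Controls: buffer (low) and maximal DAMGO (high).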
TRPC4 inh: inhibitors of mouse TRPC4 channel. Q9QUQ5. HEK293 TRPC4beta/mu-opioid, DAMGO-evoked Fluo4 calcium flux; hits give low values. B-score at 10 µM. 300,000 tested, 0.39% active. AID 2247;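 active = B-score over 3 SD under the library average, no early fluorescence shift, positive overall ratio signal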
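Assay system: HEK293 cells with stable TRPC4beta plus mu-opioid receptor expression; Probe or stimulus: DAMGO in two steps, submaximal then maximal; Dosing: single-point compound dosing; Measured by: Fluo4 calcium-dye fluorescence, kinetic read; Read-out basis: B score from integrated Fluo4 fluorescence ratio.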
TRPC4 potent: allosteric potentiators of mouse TRPC4 channel; 310,000 tested, 0.42% active; B-score at 10 µM; HEK293 TRPC4beta/mu-opioid, DAMGO EC20, Fluo-4 Ca2+ flux; hits give high values; Q9QUQ5;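 active = B-score of calcium response area above 5 SD of library B-scores, with initial fluorescence ratio within 5 SD of library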;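 also: B-score of integrated fluorescence ratio over time as area under calcium response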
* hit, by the source's call; i = inactive. An excerpt weighted towards active compounds, which were near 2.9% of everything screened.

SMILES	TRPC6 activator	TRPC6 inhibitor	Kir21 inh	TRPC4 act	TRPC4 inh	TRPC4 potent
COc1ccccc1/C=C1\SC(=S)N(CCC(=O)NCCCn2ccnc2)C1=O	i	i	-4.48*	i	i	i
CCC1CCCCN1C(=O)c1sc2nc(C)nc(N(CC)CC)c2c1C (configuration not stated)	i	i	-0.7	i	i	i
CNC(=S)N1N=C(c2ccc(C)cc2)CC1c1ccc(OC)c(OC)c1 (configuration not stated)	i	i	-1.68	i	i	i
O=C(O)CCC(=O)Nc1cccc(-c2nnc(-c3ccccc3)o2)c1	i	i	1.86	i	i	i
O=C(/C=C/c1ccc([N+](=O)[O-])cc1)/C=C/c1ccco1	i	i	-5.77*	i	i	i
O=C(NC1CCCC1)C(c1ccccn1)N(C(=O)c1csnn1)c1ccccc1Cl (configuration not stated)	i	i	-1.18	i	i	i
COc1cc2c(cc1OC)CN(Cc1cc(=O)n3c(-c4ccccc4)csc3n1)CC2	i	i	-0.11	122*	i	i
Cc1cc(C)nc(NS(=O)(=O)c2ccc(NC(=O)c3nn(-c4ccccc4)ccc3=O)cc2)n1	i	i	0.92	i	i	i
Cc1cccc(NCc2nnc(-c3ccccc3)o2)c1C	i	i	1.43	i	i	i
CCN(CC)C(=O)CSc1nnc(COc2ccccc2)n1CC	i	i	-0.27	i	i	i
O=C(CSc1nnc(-c2ccccc2)o1)c1ccc2c(c1)OCCO2	i	i	0.97	i	-6*	i
CCOc1ccc(OCC(O)CN2CCc3ccccc3C2)cc1 (configuration not stated)	i	i	-1.6	i	i	i
CC1CCCCC1NS(=O)(=O)c1ccc(S(=O)(=O)N2CCCC2)cc1 (configuration not stated)	i	i	1.73	i	i	49*
O=C(CSc1ncn[nH]1)NCCC(c1ccccc1)c1ccccc1	i	i	-5.21*	i	i	i
CC(C)C(=O)Nc1ccc(C(=O)Nc2nnc(C(C)(C)C)s2)cc1	i	i	0.5	i	-6*	i
Cc1ccc(S(=O)(=O)N2CCN(c3ncccn3)CC2)c(C)c1	i	i	0.34	i	i	i
Fc1ccc(-c2cc(C(F)(F)C(F)F)[nH]n2)cc1	i	i	0.17	71*	i	i
Cc1ccc(NS(=O)(=O)c2ccc(N3CCN(c4ccc(O)cc4)CC3)c([N+](=O)[O-])c2)c(C)c1	i	i	1.6	i	i	26*
CNCc1ccccc1Sc1ccc(O)c(O)c1	i	i	-6.49*	i	i	i
CCCCCCCNC(=O)COc1ccc2c(c1)C(=O)CC(C)(C)O2	i	i	-1.29	i	-5*	i
CC(C)CN1C(=O)/C(=C(/C#N)C(=O)NC2CCCCC2)c2ccccc21	i	i	0.09	i	i	i
COc1ccc(Cc2nnc(SCC(=O)NC3CCCCC3)n2C)cc1	i	i	-0.66	i	i	i
CC1CCN(Cc2c(C(=O)N/N=C/c3ccc(C(C)C)cc3)nnn2-c2nonc2N)CC1	i	i	0.19	i	i	i
O=C(CN1CCCC1)Nc1ccccc1Sc1ccccc1	i	i	-4.23*	i	i	i
NC(=O)c1sc(=S)n2c1[nH]c(=O)c1sccc12	i	i	1.54	i	i	10*
SMILES	TRPC6 activator	TRPC6 inhibitor	Kir21 inh	TRPC4 act	TRPC4 inh	TRPC4 potent
Cn1nnnc1SCCNCc1ccccc1OCc1ccc(Cl)cc1	i	i	-4.29*	i	-7*	i
c1cnc(N2CCN(c3cnccn3)CC2)nc1	i	i	-1.5	i	i	28*
CN1CCCC(OC(=O)c2cc(Br)ccc2Cl)C1 (configuration not stated)	i	i	-1.49	126*	i	10*
OC(COc1ccc2ccccc2c1Br)Cn1ccnc1 (configuration not stated)	i	i	-1.66	i	i	i
O=C(N/N=C/c1ccccc1F)NC1CCCCC1	i	i	-1.58	177*	i	21*
O=C1NC(=Nc2ccccc2Br)SC1(CO)CO	i	i	0.77	i	i	i
COc1cc([N+](=O)[O-])cc(/C=C2/SC(=S)N(Cc3ccccc3)C2=O)c1O	i	-6.31*	-1.57	i	i	i
CN(C)CCCNc1oc(-c2ccccc2)nc1C#N	i	i	1.18	i	i	i
S=C(Nc1ccc(Cl)cc1)NC1CC2CCC(C1)N2Cc1ccccc1 (configuration not stated)	i	i	-4.65*	i	i	i
CCN1C(=O)/C(=C/N(C(C)=O)c2ccccc2)N(c2ccccc2)C1=S	i	i	-4.55*	i	i	i
S=C(NCc1ccccc1)N1CCN(C2CCCCC2)CC1	i	i	-0.59	76*	i	i
N#C/C(=C\c1ccccc1)C(=O)N1CCN(c2ccccc2F)CC1	i	i	-5.14*	i	i	i
COc1cccc(NS(=O)(=O)c2ccc3[nH]cc(C(=O)N(C)Cc4ccco4)c(=O)c3c2)c1	i	i	0.1	i	i	i
CC(=O)c1ccc(NC(=O)COc2ccccc2C(=O)Nc2ccccc2)cc1	i	i	-1.65	i	i	i
CC(C)c1ccc(-n2c(-c3ccccc3)c[n+]3c2CCc2ccccc2-3)cc1	i	i	-13.7*	i	i	i
C/C(N)=C(/C#N)C(=O)COC(=O)c1ccccc1C(=O)c1ccc(C)cc1	i	i	-5.14*	i	i	i
O=C(c1ccc(Cl)c(Cl)c1)N(Cc1ccco1)c1ccc(O)cc1	i	i	-4.27*	i	-7*	i
CC(C)(C)OC(=O)N1CCC[C@H]1c1nnc(SCc2ccc(Cl)cc2)o1	i	i	-7.48*	i	i	i
